Measured values as given in ChEMBL document CHEMBL1806386, “Antiproliferative activity of aroylacrylic acids. Structure-activity study based on molecular interaction fields” (Eur J Med Chem, 2011).

Assays:
[1] = Antiproliferative activity against human LS 174T cells assessed as inhibition of cell survival after 72 hrs by MTT method; assay type: functional, cell-based; conditions: LS174T
In short: (§1)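 HeLa (2000 cells/well) or LS174 (5000 cells/well) seeded in RPMI-1640 with 10% FBS, 3 mmol/L L-glutamine, 25 mM Hepes, pH 7.2; five concentrations added after 20 h from 10 mM DMSO stocks, each in triplicate. MTT 72 h after dosing, 4 h at 37 °C, SDS solubilization, A570 next day. Blank-subtracted survival vs control; IC50 is the mean of three experiments.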

HeLa [2] = assay: Antiproliferative activity against human HeLa cells assessed as inhibition of cell survival after 72 hrs by MTT method; assay type: functional, cell-based; in short: as §1
K562 = assay: Antiproliferative activity against human K562 cells assessed as inhibition of cell survival after 72 hrs by MTT method; assay type: functional, cell-based; conditions: K562, 72 h
In short: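 K562 grown in suspension at 3000 cells/well in RPMI-1640 with 10% FBS, 3 mmol/L L-glutamine, 25 mM Hepes, pH 7.2. Five concentrations added 2 h after seeding from 10 mM DMSO stocks, in triplicate. MTT read 72 h later, SDS solubilization, A570. IC50 taken from blank-subtracted survival relative to control, mean of three experiments.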

HeLa [3] = assay: Cell cycle arrest in human HeLa cells assessed as accumulation at S phase at 2 times IC50 after 72 hrs using propidium iodide staining by flow cytometry (reference value: 22.53%); assay type: functional
In short: (§2)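 HeLa cells, 5×10⁵ per aliquot, treated at two times the 72 h IC50 for 24, 48 or 72 h alongside untreated controls. Fixed in 70% ethanol on ice for one week, given RNase A at 37 °C for 30 min, then PI for at least 30 min. Flow cytometry with 488 nm excitation, FL2 at 585/42 nm, doublets excluded, 20,000 events per sample.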

HeLa [4] = assay: Cell cycle arrest in human HeLa cells assessed as accumulation at G1 phase at 2 times IC50 after 48 hrs using propidium iodide staining by flow cytometry (reference value: 51.32%); assay type: functional; in short: as §2
HeLa [5] = assay: Cell cycle arrest in human HeLa cells assessed as accumulation at S phase at 2 times IC50 after 48 hrs using propidium iodide staining by flow cytometry (reference value: 20.14%); assay type: functional; in short: as §2
HeLa [6] = assay: Cell cycle arrest in human HeLa cells assessed as accumulation at S phase at 2 times IC50 after 24 hrs using propidium iodide staining by flow cytometry (reference value: 24.47%); assay type: functional; in short: as §2
HeLa [7] = assay: Cell cycle arrest in human HeLa cells assessed as accumulation at G2/M phase at 2 times IC50 after 24 hrs using propidium iodide staining by flow cytometry (reference value: 25.97%); assay type: functional; in short: as §2
HeLa [8] = assay: Cell cycle arrest in human HeLa cells assessed as accumulation at G1 phase at 2 times IC50 after 72 hrs using propidium iodide staining by flow cytometry (reference value: 49.90%); assay type: functional; in short: as §2
HeLa [9] = assay: Cell cycle arrest in human HeLa cells assessed as accumulation at G2/M phase cell at 2 times IC50 after 72 hrs using propidium iodide staining by flow cytometry (reference value: 17.57%); assay type: functional; in short: as §2
HeLa [10] = assay: Cell cycle arrest in human HeLa cells assessed as accumulation at G2/M phase cell at 2 times IC50 at 2 times IC50 after 48 hrs using propidium iodide staining by flow cytometry (reference value: 22.05%); assay type: functional; in short: as §2
HeLa [11] = assay: Cell cycle arrest in human HeLa cells assessed as accumulation at sub-G1 phase at 2 times IC50 after 48 hrs using propidium iodide staining by flow cytometry (reference value: 6.87%); assay type: functional; in short: as §2
HeLa [12] = assay: Cell cycle arrest in human HeLa cells assessed as accumulation at G1 phase at 2 times IC50 after 24 hrs using propidium iodide staining by flow cytometry (reference value: 46.78%); assay type: functional; in short: as §2
HeLa [13] = assay: Cell cycle arrest in human HeLa cells assessed as accumulation at sub-G1 phase at 2 times IC50 after 72 hrs using propidium iodide staining by flow cytometry (reference value: 9.85%); assay type: functional; in short: as §2
HeLa [14] = assay: Cell cycle arrest in human HeLa cells assessed as accumulation at sub-G1 phase at 2 times IC50 after 24 hrs using propidium iodide staining by flow cytometry (reference value: 3.34%); assay type: functional; in short: as §2

O=C(O)/C=C/C(=O)c1ccccc1
IC50 [1]: 45.5 µM | IC50 (HeLa [2]): 30.6 µM | IC50 (K562): 30.2 µM

CCc1ccc(C(=O)/C=C/C(=O)O)cc1
IC50 [1]: 21 µM | IC50 (HeLa [2]): 27.8 µM | IC50 (K562): 5.53 µM

CC(C)c1ccc(C(=O)/C=C/C(=O)O)cc1
IC50 [1]: 25.7 µM | IC50 (HeLa [2]): 4.9 µM | IC50 (K562): 5.56 µM

CCCCc1ccc(C(=O)/C=C/C(=O)O)cc1
IC50 [1]: 6.74 µM | IC50 (HeLa [2]): 4.78 µM | IC50 (K562): 4.95 µM

CC(C)(C)c1ccc(C(=O)/C=C/C(=O)O)cc1
IC50 [1]: 8.74 µM | IC50 (HeLa [2]): 5.1 µM | IC50 (K562): 4.33 µM

CCCCCCCCCCCCc1ccc(C(=O)/C=C/C(=O)O)cc1
IC50 [1]: 7.85 µM | IC50 (HeLa [2]): 5.82 µM | IC50 (K562): 4.01 µM

Cc1ccc(C(=O)/C=C/C(=O)O)c(C)c1
IC50 [1]: 7.08 µM | IC50 (HeLa [2]): 6.06 µM | IC50 (K562): 5.35 µM

Cc1ccc(C)c(C(=O)/C=C/C(=O)O)c1
IC50 [1]: 22 µM | IC50 (HeLa [2]): 7.86 µM | IC50 (K562): 5.9 µM

Cc1ccc(C(=O)/C=C/C(=O)O)cc1C
IC50 [1]: 12.1 µM | IC50 (HeLa [2]): 7.28 µM | IC50 (K562): 5.62 µM

O=C(O)/C=C/C(=O)c1ccc2c(c1)CCCC2
IC50 [1]: 17.6 µM | IC50 (HeLa [2]): 7.01 µM | IC50 (K562): 5.6 µM

CCc1ccc(C(C)C)cc1C(=O)/C=C/C(=O)O
IC50 [1]: 5.94 µM | IC50 (HeLa [2]): 4.89 µM | IC50 (K562): 1.36 µM

CC(C)c1ccc(C(=O)/C=C/C(=O)O)c(C(C)C)c1
IC50 [1]: 5.36 µM | IC50 (HeLa [2]): 4.06 µM | IC50 (K562): 4.68 µM

CC(C)c1ccc(C(C)C)c(C(=O)/C=C/C(=O)O)c1
IC50 [1]: 6.23 µM | IC50 (HeLa [2]): 4.75 µM | IC50 (K562): 3.28 µM

CCc1cc(CC)c(C(=O)/C=C/C(=O)O)c(CC)c1
IC50 [1]: 7.28 µM | IC50 (HeLa [2]): 6.53 µM | IC50 (K562): 4.01 µM

CC(C)c1cc(C(C)C)c(C(=O)/C=C/C(=O)O)c(C(C)C)c1
IC50 [1]: 8.28 µM | IC50 (HeLa [2]): 6.1 µM | IC50 (K562): 4.67 µM

CCc1c(C(=O)/C=C/C(=O)O)cc(C(C)C)cc1C(C)C
IC50 [1]: 12.3 µM | IC50 (HeLa [2]): 7.61 µM | IC50 (K562): 5.1 µM

Cc1cc(C2CCCCC2)c(C)cc1C(=O)/C=C/C(=O)O
IC50 [1]: 6.64 µM | IC50 (HeLa [2]): 2.38 µM | IC50 (K562): 4.24 µM

O=C(O)/C=C/C(=O)c1cc(C2CCCCC2)ccc1C1CCCCC1
IC50 [1]: 4.28 µM | Activity (HeLa [3]): 24.2% | Activity (HeLa [4]): 36.94% | Activity (HeLa [5]): 31.66% | Activity (HeLa [6]): 32.67% | Activity (HeLa [7]): 15.36% | IC50 (HeLa [2]): 1.26 µM | Activity (HeLa [8]): 38.3% | Activity (HeLa [9]): 16.57% | Activity (HeLa [10]): 16.73% | Activity (HeLa [11]): 15.79% | Activity (HeLa [12]): 39.98% | Activity (HeLa [13]): 21.71% | IC50 (K562): 3.32 µM | Activity (HeLa [14]): 12.64%

Cc1ccc(C(=O)/C=C/C(=O)O)c(Cl)c1
IC50 [1]: 27.7 µM | IC50 (HeLa [2]): 7.6 µM | IC50 (K562): 14.6 µM

O=C(O)/C=C/C(=O)c1ccc(F)cc1
IC50 [1]: 33.8 µM | IC50 (HeLa [2]): 28.4 µM | IC50 (K562): 16.9 µM

O=C(O)/C=C/C(=O)c1ccc(Cl)cc1
IC50 [1]: 28.7 µM | IC50 (HeLa [2]): 25.4 µM | IC50 (K562): 21.7 µM

O=C(O)/C=C/C(=O)c1ccc(Br)cc1
IC50 [1]: 27.1 µM | IC50 (HeLa [2]): 18.7 µM | IC50 (K562): 11.2 µM

O=C(O)/C=C/C(=O)c1ccc(Cl)cc1Cl
IC50 [1]: > 100 µM | IC50 (HeLa [2]): 62.9 µM | IC50 (K562): 58.5 µM

COc1ccc(C(=O)/C=C/C(=O)O)cc1
IC50 [1]: 34.7 µM | IC50 (HeLa [2]): 27.4 µM | IC50 (K562): 12.3 µM

COc1ccc(C(=O)/C=C/C(=O)O)c(OC)c1OC
IC50 [1]: > 100 µM | IC50 (HeLa [2]): 96.2 µM | IC50 (K562): > 100 µM

Cc1ccc(C(=O)/C=C/C(=O)O)cc1
IC50 [1]: 28.4 µM | IC50 (HeLa [2]): 7.62 µM | IC50 (K562): 9.17 µM

O=C(O)/C=C/C(=O)c1ccc(Cl)c(Cl)c1
IC50 [1]: 32.3 µM | IC50 (HeLa [2]): 28.3 µM | IC50 (K562): 23.2 µM
